In ChEMBL document CHEMBL3425440, “ent-Kaurane Diterpenoids from Chinese Liverworts and Their Antitumor Activities through Michael Addition As Detected in Situ by a Fluorescence Probe” (J Med Chem, 2015):

system: not listed separately; experiment: Cytotoxicity against human PC3 cells assessed as cell viability after 24 hrs by MTT assay; format: functional, cell-based; settings: PC-3, 24 h
Method in brief: (§1)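 Cells grown to about 50−70% confluence at 37 °C, 5% CO2, then exposed to compounds 24 h (DMSO vehicle control, cisplatin positive control). MTT (5 mg/mL stock) added for 4 h, formazan dissolved in DMSO, absorbance read at 570 nm. IC50 derived from percent viability; at least three independent experiments, mean ± SD.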

SMILES	IC50 [µM]
C=C1C(=O)[C@@]23CC[C@@H]4[C@@](C)(C=O)CCC[C@@]4(C)C2=CC[C@]1(O)C3	11.4
C[C@H]1C(=O)[C@@]23CC[C@@H]4[C@@](C)(CO)CCC[C@@]4(C)C2=CC[C@]1(O)C3	> 50
C[C@@H]1C(=O)[C@H]2C[C@]1(O)CC1=C2[C@]2(C)CCC[C@](C)(C=O)[C@H]2CC1	> 50
C=C1C(O)[C@@]23CC[C@H]4[C@@](C)(CCC[C@@]4(C)C(=O)O)[C@@H]2CC[C@]1(O)C3 (stereo not given in full)	> 50
C=C1[C@@H]2CC[C@H]3[C@]4(C)CCCC(C)(C)[C@H]4CC[C@]3(C2)[C@@H]1O	> 50

system: not listed separately; experiment: Cytotoxicity against human T24 cells assessed as cell viability after 24 hrs by MTT assay; format: functional, cell-based; settings: T-24, 24 h; method in brief: as §1

SMILES	IC50 [µM]
C=C1C(=O)[C@@]23CC[C@@H]4[C@@](C)(C=O)CCC[C@@]4(C)C2=CC[C@]1(O)C3	5.9
C[C@H]1C(=O)[C@@]23CC[C@@H]4[C@@](C)(CO)CCC[C@@]4(C)C2=CC[C@]1(O)C3	> 50
C[C@@H]1C(=O)[C@H]2C[C@]1(O)CC1=C2[C@]2(C)CCC[C@](C)(C=O)[C@H]2CC1	> 50
C=C1C(O)[C@@]23CC[C@H]4[C@@](C)(CCC[C@@]4(C)C(=O)O)[C@@H]2CC[C@]1(O)C3 (stereo not given in full)	> 50
C=C1[C@@H]2CC[C@H]3[C@]4(C)CCCC(C)(C)[C@H]4CC[C@]3(C2)[C@@H]1O	> 50

system: not listed separately; experiment: Cytotoxicity against human RWPE1 cells assessed as cell viability after 24 hrs by MTT assay; format: cell-based; settings: RWPE-1, 24 h; method in brief: as §1

SMILES	IC50 [µM]
C=C1C(=O)[C@@]23CC[C@@H]4[C@@](C)(C=O)CCC[C@@]4(C)C2=CC[C@]1(O)C3	12.7
C[C@H]1C(=O)[C@@]23CC[C@@H]4[C@@](C)(CO)CCC[C@@]4(C)C2=CC[C@]1(O)C3	> 50
C[C@@H]1C(=O)[C@H]2C[C@]1(O)CC1=C2[C@]2(C)CCC[C@](C)(C=O)[C@H]2CC1	> 50
C=C1C(O)[C@@]23CC[C@H]4[C@@](C)(CCC[C@@]4(C)C(=O)O)[C@@H]2CC[C@]1(O)C3 (stereo not given in full)	> 50
C=C1[C@@H]2CC[C@H]3[C@]4(C)CCCC(C)(C)[C@H]4CC[C@]3(C2)[C@@H]1O	> 50

system: LoVo; experiment: Cytotoxicity against human LoVo cells assessed as cell viability after 24 hrs by MTT assay; format: functional, cell-based; settings: not given; method in brief: as §1

SMILES	IC50 [µM]
C=C1C(=O)[C@@]23CC[C@@H]4[C@@](C)(C=O)CCC[C@@]4(C)C2=CC[C@]1(O)C3	9.3
C[C@H]1C(=O)[C@@]23CC[C@@H]4[C@@](C)(CO)CCC[C@@]4(C)C2=CC[C@]1(O)C3	> 50
C[C@@H]1C(=O)[C@H]2C[C@]1(O)CC1=C2[C@]2(C)CCC[C@](C)(C=O)[C@H]2CC1	> 50
C=C1C(O)[C@@]23CC[C@H]4[C@@](C)(CCC[C@@]4(C)C(=O)O)[C@@H]2CC[C@]1(O)C3 (stereo not given in full)	> 50
C=C1[C@@H]2CC[C@H]3[C@]4(C)CCCC(C)(C)[C@H]4CC[C@]3(C2)[C@@H]1O	> 50

system: MDA-MB-231; experiment: Cytotoxicity against human MDA-MB-231 cells assessed as cell viability after 24 hrs by MTT assay; format: functional, cell-based; settings: MDA-MB-231, 24 h; method in brief: as §1

SMILES	IC50 [µM]
C=C1C(=O)[C@@]23CC[C@@H]4[C@@](C)(C=O)CCC[C@@]4(C)C2=CC[C@]1(O)C3	21.6
C[C@H]1C(=O)[C@@]23CC[C@@H]4[C@@](C)(CO)CCC[C@@]4(C)C2=CC[C@]1(O)C3	> 50
C[C@@H]1C(=O)[C@H]2C[C@]1(O)CC1=C2[C@]2(C)CCC[C@](C)(C=O)[C@H]2CC1	> 50
C=C1C(O)[C@@]23CC[C@H]4[C@@](C)(CCC[C@@]4(C)C(=O)O)[C@@H]2CC[C@]1(O)C3 (stereo not given in full)	> 50
C=C1[C@@H]2CC[C@H]3[C@]4(C)CCCC(C)(C)[C@H]4CC[C@]3(C2)[C@@H]1O	> 50

system: not listed separately; experiment: Cytotoxicity against human SH-SY5Y cells assessed as cell viability after 24 hrs by MTT assay; format: functional, cell-based; settings: not given; method in brief: as §1

SMILES	IC50 [µM]
C=C1C(=O)[C@@]23CC[C@@H]4[C@@](C)(C=O)CCC[C@@]4(C)C2=CC[C@]1(O)C3	4.2
C[C@H]1C(=O)[C@@]23CC[C@@H]4[C@@](C)(CO)CCC[C@@]4(C)C2=CC[C@]1(O)C3	> 50
C[C@@H]1C(=O)[C@H]2C[C@]1(O)CC1=C2[C@]2(C)CCC[C@](C)(C=O)[C@H]2CC1	> 50
C=C1C(O)[C@@]23CC[C@H]4[C@@](C)(CCC[C@@]4(C)C(=O)O)[C@@H]2CC[C@]1(O)C3 (stereo not given in full)	> 50
C=C1[C@@H]2CC[C@H]3[C@]4(C)CCCC(C)(C)[C@H]4CC[C@]3(C2)[C@@H]1O	> 50

system: not listed separately; experiment: Cytotoxicity against human Saos2 cells assessed as cell viability after 24 hrs by MTT assay; format: functional, cell-based; settings: SAOS-2, 24 h; method in brief: as §1

SMILES	IC50 [µM]
C=C1C(=O)[C@@]23CC[C@@H]4[C@@](C)(C=O)CCC[C@@]4(C)C2=CC[C@]1(O)C3	7.3
C[C@H]1C(=O)[C@@]23CC[C@@H]4[C@@](C)(CO)CCC[C@@]4(C)C2=CC[C@]1(O)C3	> 50
C[C@@H]1C(=O)[C@H]2C[C@]1(O)CC1=C2[C@]2(C)CCC[C@](C)(C=O)[C@H]2CC1	> 50
C=C1C(O)[C@@]23CC[C@H]4[C@@](C)(CCC[C@@]4(C)C(=O)O)[C@@H]2CC[C@]1(O)C3 (stereo not given in full)	> 50
C=C1[C@@H]2CC[C@H]3[C@]4(C)CCCC(C)(C)[C@H]4CC[C@]3(C2)[C@@H]1O	> 50

system: not listed separately; experiment: Cytotoxicity against human HL60 cells assessed as cell viability after 24 hrs by MTT assay; format: functional, cell-based; settings: HL-60, 24 h; method in brief: as §1

SMILES	IC50 [µM]
C=C1C(=O)[C@@]23CC[C@@H]4[C@@](C)(C=O)CCC[C@@]4(C)C2=CC[C@]1(O)C3	4.4
C[C@H]1C(=O)[C@@]23CC[C@@H]4[C@@](C)(CO)CCC[C@@]4(C)C2=CC[C@]1(O)C3	> 50
C[C@@H]1C(=O)[C@H]2C[C@]1(O)CC1=C2[C@]2(C)CCC[C@](C)(C=O)[C@H]2CC1	> 50
C=C1C(O)[C@@]23CC[C@H]4[C@@](C)(CCC[C@@]4(C)C(=O)O)[C@@H]2CC[C@]1(O)C3 (stereo not given in full)	> 50
C=C1[C@@H]2CC[C@H]3[C@]4(C)CCCC(C)(C)[C@H]4CC[C@]3(C2)[C@@H]1O	> 50

system: not listed separately; experiment: Cytotoxicity against human SKOV3 cells assessed as cell viability after 24 hrs by MTT assay; format: functional, cell-based; settings: SK-OV-3, 24 h; method in brief: as §1

SMILES	IC50 [µM]
C=C1C(=O)[C@@]23CC[C@@H]4[C@@](C)(C=O)CCC[C@@]4(C)C2=CC[C@]1(O)C3	7.4
C[C@H]1C(=O)[C@@]23CC[C@@H]4[C@@](C)(CO)CCC[C@@]4(C)C2=CC[C@]1(O)C3	> 50
C[C@@H]1C(=O)[C@H]2C[C@]1(O)CC1=C2[C@]2(C)CCC[C@](C)(C=O)[C@H]2CC1	> 50
C=C1C(O)[C@@]23CC[C@H]4[C@@](C)(CCC[C@@]4(C)C(=O)O)[C@@H]2CC[C@]1(O)C3 (stereo not given in full)	> 50
C=C1[C@@H]2CC[C@H]3[C@]4(C)CCCC(C)(C)[C@H]4CC[C@]3(C2)[C@@H]1O	> 50

system: LNCaP; experiment: Cytotoxicity against human LNCAP cells assessed as cell viability after 24 hrs by MTT assay; format: functional, cell-based; settings: not given; method in brief: as §1

SMILES	IC50 [µM]
C=C1C(=O)[C@@]23CC[C@@H]4[C@@](C)(C=O)CCC[C@@]4(C)C2=CC[C@]1(O)C3	9.5
C[C@H]1C(=O)[C@@]23CC[C@@H]4[C@@](C)(CO)CCC[C@@]4(C)C2=CC[C@]1(O)C3	> 50
C[C@@H]1C(=O)[C@H]2C[C@]1(O)CC1=C2[C@]2(C)CCC[C@](C)(C=O)[C@H]2CC1	> 50
C=C1C(O)[C@@]23CC[C@H]4[C@@](C)(CCC[C@@]4(C)C(=O)O)[C@@H]2CC[C@]1(O)C3 (stereo not given in full)	> 50
C=C1[C@@H]2CC[C@H]3[C@]4(C)CCCC(C)(C)[C@H]4CC[C@]3(C2)[C@@H]1O	> 50

system: K562; experiment: Cytotoxicity against human K562 cells assessed as cell viability after 24 hrs by MTT assay; format: functional, cell-based; settings: K562, 24 h; method in brief: as §1

SMILES	IC50 [µM]
C=C1C(=O)[C@@]23CC[C@@H]4[C@@](C)(C=O)CCC[C@@]4(C)C2=CC[C@]1(O)C3	6.3
C[C@H]1C(=O)[C@@]23CC[C@@H]4[C@@](C)(CO)CCC[C@@]4(C)C2=CC[C@]1(O)C3	> 50
C[C@@H]1C(=O)[C@H]2C[C@]1(O)CC1=C2[C@]2(C)CCC[C@](C)(C=O)[C@H]2CC1	> 50
C=C1C(O)[C@@]23CC[C@H]4[C@@](C)(CCC[C@@]4(C)C(=O)O)[C@@H]2CC[C@]1(O)C3 (stereo not given in full)	> 50
C=C1[C@@H]2CC[C@H]3[C@]4(C)CCCC(C)(C)[C@H]4CC[C@]3(C2)[C@@H]1O	> 50

system: NCI-H1299; experiment: Cytotoxicity against human NCI-H1299 cells assessed as cell viability after 24 hrs by MTT assay; format: functional, cell-based; settings: NCI-H1299, 24 h; method in brief: as §1

SMILES	IC50 [µM]
C=C1C(=O)[C@@]23CC[C@@H]4[C@@](C)(C=O)CCC[C@@]4(C)C2=CC[C@]1(O)C3	12.2
C[C@H]1C(=O)[C@@]23CC[C@@H]4[C@@](C)(CO)CCC[C@@]4(C)C2=CC[C@]1(O)C3	> 50
C[C@@H]1C(=O)[C@H]2C[C@]1(O)CC1=C2[C@]2(C)CCC[C@](C)(C=O)[C@H]2CC1	> 50
C=C1C(O)[C@@]23CC[C@H]4[C@@](C)(CCC[C@@]4(C)C(=O)O)[C@@H]2CC[C@]1(O)C3 (stereo not given in full)	> 50
C=C1[C@@H]2CC[C@H]3[C@]4(C)CCCC(C)(C)[C@H]4CC[C@]3(C2)[C@@H]1O	> 50

system: DU-145; experiment: Cytotoxicity against human DU145 cells assessed as cell viability after 24 hrs by MTT assay; format: functional, cell-based; settings: DU-145, 24 h; method in brief: as §1

SMILES	IC50 [µM]
C=C1C(=O)[C@@]23CC[C@@H]4[C@@](C)(C=O)CCC[C@@]4(C)C2=CC[C@]1(O)C3	11.6
C[C@H]1C(=O)[C@@]23CC[C@@H]4[C@@](C)(CO)CCC[C@@]4(C)C2=CC[C@]1(O)C3	> 50
C[C@@H]1C(=O)[C@H]2C[C@]1(O)CC1=C2[C@]2(C)CCC[C@](C)(C=O)[C@H]2CC1	> 50
C=C1C(O)[C@@]23CC[C@H]4[C@@](C)(CCC[C@@]4(C)C(=O)O)[C@@H]2CC[C@]1(O)C3 (stereo not given in full)	> 50
C=C1[C@@H]2CC[C@H]3[C@]4(C)CCCC(C)(C)[C@H]4CC[C@]3(C2)[C@@H]1O	> 50

system: not listed separately; experiment: Cytotoxicity against human A172 cells assessed as cell viability after 24 hrs by MTT assay; format: functional, cell-based; settings: A 172, 24 h; method in brief: as §1

SMILES	IC50 [µM]
C=C1C(=O)[C@@]23CC[C@@H]4[C@@](C)(C=O)CCC[C@@]4(C)C2=CC[C@]1(O)C3	4.4
C[C@H]1C(=O)[C@@]23CC[C@@H]4[C@@](C)(CO)CCC[C@@]4(C)C2=CC[C@]1(O)C3	> 50
C[C@@H]1C(=O)[C@H]2C[C@]1(O)CC1=C2[C@]2(C)CCC[C@](C)(C=O)[C@H]2CC1	> 50
C=C1C(O)[C@@]23CC[C@H]4[C@@](C)(CCC[C@@]4(C)C(=O)O)[C@@H]2CC[C@]1(O)C3 (stereo not given in full)	> 50
C=C1[C@@H]2CC[C@H]3[C@]4(C)CCCC(C)(C)[C@H]4CC[C@]3(C2)[C@@H]1O	> 50
